XiGFP reactiv = activators of inactive X chromosome reactivation, primary screen, imaging, XiGFP fibroblasts, GFP high-content imaging, set 2. XiGFP mouse fibroblasts, % GFP-positive cells imaging, 3 d; cells co-treated with 5-aza-dC sensitizer; scaled so ellipticine positive control = 100%. activation, % at 7.58 µM. actives 0.055% (n = 360,000). AID 743238, 2013;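 active means mean normalized replicate activation at least 10% and every replicate at or above 10%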;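 further: 0% = median of on-plate neutral control wells and 100% = ellipticine 6 µM median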
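System: XiGFP fibroblasts, SV40-immortalized. Medium: DMEM plus 5-aza-dC sensitizer. Doses: single point. Timing: 3 d treatment, 15 min room-temperature fixation. Control set: ellipticine 6 µM.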
V-ATPase pHluor = regulators of yeast V-ATPase proton pumping, primary screen, pHLuorin cytosolic pH fluorescence. actives 0.37% (n = 350,000). response, % at 10 µM. S. cerevisiae; in the data active means response mostly above about 7.3%, no sharp cut-off; inactive means mostly below about 5.4%; further: actives read high
MIN6 prolif-1 = inducers of MIN6 beta-cell proliferation, primary screen, ATP luminescence, uHTS; MIN6 cells proliferation, ATPlite luminescence, 48 h; cells starved in 0.2% serum; 100% = growth in 10% serum; proliferation, % at 10 µM; actives 0.29% (n = 330,000); AID 2380, 2010;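 active means compounds whose signal lies at least 3.5 SD above the mean of all wells on their plate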;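 further: 0% = DMSO-treated cells in low-serum medium and 100% = 10% serum control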
Arr AP2 block = inhibitors of beta-arrestin/AP2 binding, primary screen, biochemical, GPCR trafficking, flow cytometry; FITC-arrestin peptide / GST-AP2 beads; AP2 beta2 appendage carries R879A mutation; actives 0.31% (n = 340,000); inhibition, % at 10 µM; beta-arrestin 1 C-terminal peptide binding to AP2 beta2-adaptin appendage (human);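 active means inhibition above a set limit, near 3 SD of compounds lacking own fluorescence, cut at about 54% in these data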;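 further: plate controls were DMSO wells for no effect and 5 µM unlabelled arrestin peptide for full effect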
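Assay system: GST-AP2 R879A bound to glutathione beads, E. coli-expressed; Medium: PBS with 0.05% Tween 20 and 0.1% BSA; Also added: fluorescein-tagged arrestin peptide at 50 nM final; Timing: 12 min plus 1 h, RT; Measured by: flow cytometry, FL1 (488/535 nm); Evaluation: percent drop in bead-associated FITC signal.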
NTR1 agonist = agonists of human NTR1, primary screen, imaging, U2OS cells, beta-arrestin-GFP, high content. Neurotensin receptor type 1 (Homo sapiens), P30989. activation, % at 20 µM. actives 0.17% (n = 330,000). NTR1-U2OS beta-arrestin-GFP spot imaging, agonist mode;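 active means activation at or above 40% of the spot to cytoplasm intensity ratio, with at least 20 cells analyzed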;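 further: 0% = DMSO without peptide and 100% = 100 nM NTR1 peptide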
Target sequence (P30989 whole entry, looked up): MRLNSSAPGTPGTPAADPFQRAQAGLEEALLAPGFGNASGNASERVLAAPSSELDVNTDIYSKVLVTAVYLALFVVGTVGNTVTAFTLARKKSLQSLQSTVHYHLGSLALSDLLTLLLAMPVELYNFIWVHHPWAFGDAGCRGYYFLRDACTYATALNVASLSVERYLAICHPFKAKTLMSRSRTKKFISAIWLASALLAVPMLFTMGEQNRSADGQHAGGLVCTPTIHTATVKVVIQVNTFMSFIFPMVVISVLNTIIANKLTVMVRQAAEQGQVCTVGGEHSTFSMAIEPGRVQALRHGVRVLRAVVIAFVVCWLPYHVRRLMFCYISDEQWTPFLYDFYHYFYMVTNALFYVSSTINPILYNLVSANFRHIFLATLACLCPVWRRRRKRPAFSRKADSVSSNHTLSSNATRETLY
T cell HTS = modulators of CD8 T cell-vesicle binding, primary screen, mouse 2C CD8+ T cells, flow cytometry; actives 0.068% (n = 330,000); 2C CD8+ T cell-vesicle binding; hits give low values; AID 2052, 2009; response (vesicle binding), % at 7 µM;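 active means response, share of CD8 T cells binding vesicles, and their 90th percentile fluorescence all below set limits, cut at about 80% in these data, passing the limit was not always enough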;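 further: values below 100% mean blocked vesicle binding to the CD8+ T cells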
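Also added: QL9-peptide-loaded Drosophila micro-vesicles bearing Ld, ICAM-1 and B7-1; Test system: purified 2C TCR transgenic mouse naive CD8+ T cells; Measured by: cytometric PE anti-B7-1 and Alexa647 anti-CD8 signals after 1% paraformaldehyde fixation; Timing: binding step 1.5 h, 37 °C, antibody labelling 20 min, ice.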
MIN6 prolif-2 = inducers of beta-cell proliferation in MIN6, confirmation, MIN6 cells, mouse | shares compounds with MIN6 prolif-1 | proliferation increase, % at 50 µM | AID 463095, 2010 | 920 tested, under 10 active | ATPlite luminescence, 48 h; cells kept in 0.2% serum; scaled between 0.2% and 10% serum;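 active means proliferation increase above 40% at any of the four tested concentrations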
NTR1 ag confirm = NTR1 agonists, single-dose retest, confirmation, imaging, U2OS cells, beta-arrestin-GFP, single concentration; AID 504550, 2011; actives 38% (n = 480); activation, % at 20 µM; shares compounds with NTR1 agonist; NTR1-U2OS beta-arrestin-GFP translocation imaging;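 active means mean activation at 20 µM of at least 40%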;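 further: 0% = DMSO without peptide and 100% = 100 nM NTR1 peptide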
* hit, by the source's call; i = inactive; . = no result given. Shown are actives, neighbours in structure and some others; about 0.89% of the full set was active somewhere.

SMILES | XiGFP reactiv | V-ATPase pHluor | MIN6 prolif-1 | Arr AP2 block | NTR1 agonist | T cell HTS | MIN6 prolif-2 | NTR1 ag confirm
COc1ccccc1NC(=O)COc1ccc(/C=N/n2cnnc2)cc1OC | . | 2 | -4 | 7 | -1 | 897 | . | .
CCCCn1c(SCC(=O)c2cc(OC)ccc2OC)nc2cc(S(N)(=O)=O)ccc21 | . | 2 | 0.0* | -5 | -3 | 195 | 6 | .
COC(=O)C1CCN(C(=O)c2oc3c(Cl)cc(C)cc3c2C)CC1 | 0 | -1 | 12* | -4 | 2 | 295 | -6 | .
COc1ccccc1C(C)NCC(=O)Nc1ccccc1C(F)(F)F (centres undefined) | 0 | 8 | 5.3* | 1 | 0 | i | -6 | .
COc1ccccc1NC(=O)C(C)OC(=O)C1CCN(S(=O)(=O)c2ccc(C)c(C)c2)CC1 (centres undefined) | 0 | -1 | 16* | 8 | 5 | 442 | -5 | .
COc1ccc(CCNc2ccc(C(CC(N)=O)NC(=O)Cc3cccc4ccccc34)cc2[N+](=O)[O-])cc1 (centres undefined) | 0 | -1 | -6 | 20 | 48* | 416 | . | 10
CCCOc1ccc(/C(CC)=N/NC(=O)C2(C)CC2(Br)Br)cc1 (centres undefined) | . | 1 | 0 | 2 | 42* | 262 | . | 24
O=C(Nc1ccc(Cl)cc1C(=O)NCCN1CCOCC1)c1ccc(Cl)cc1Cl | . | 5 | -3 | 1 | 0 | 362 | . | .
Cc1cc(C)n(-c2nc(Nc3ccccc3C(F)(F)F)nc(-n3nc(C)cc3C)n2)n1 | . | 6 | -4 | -3 | 57* | 253 | . | 43*
COCCCn1c(SCc2cccc(C(F)(F)F)c2)nc2cc(OC)c(OC)cc2c1=N | . | 2 | -5 | 5 | 60* | i | . | 10
CCn1c(CC(=O)Nc2ccc(Cl)cc2)nnc1SCC(=O)N1CCOCC1 | 0 | -2 | -2 | -3 | 0 | 885 | . | .
CCc1nc(N)c(C#N)c(-c2cccnc2)c1C | . | 5 | 6 | -3 | 3 | 317 | . | .
CCOc1ccc2[nH]c3c(N4CCc5ccccc5C4)ncnc3c2c1 | 0 | -2 | -6 | 10 | 50* | 269 | . | 0
C[C@@H]1CN([C@H](C)CO)C(=O)Cc2cc(NC(=O)Cc3ccccc3)ccc2O[C@@H]1CN(C)C(=O)Nc1cccc2ccccc12 | 0 | . | . | . | . | . | . | .
C[C@H](CO)N1C[C@H](C)[C@H](CN(C)C(=O)C2CCCCC2)Oc2cc(-c3cccnc3)ccc2S1(=O)=O | 0 | . | . | . | . | . | . | .
CC1CC(C)(C)NC(=S)N1CCC(=O)NCc1ccc(F)cc1 (centres undefined) | 0 | -1 | 0 | -5 | -1 | 273 | . | .
COc1cc(-c2cc(=O)c3c(O)c(OC)c(OC)c(O)c3o2)ccc1O | . | 3 | 1 | -2 | 0 | 263 | . | .
O=C(NCC[C@@H]1CC[C@@H](NC(=O)C2CCCCC2)[C@H](CO)O1)c1cnccn1 | 0 | . | . | . | . | . | . | .
COc1cccc(-n2cc(CNCc3c(C(=O)N(C)C)nc4ccc(Cl)cn34)cn2)c1 | 0 | 1 | -1 | -15 | 0 | 629 | . | .
Oc1ccccc1-n1c(-c2ccccc2)ccc1-c1ccccc1 | 0 | 0 | -5 | 11 | 51* | 245 | . | 6
O=C(COc1ccccc1[N+](=O)[O-])Nc1ccc2oc(=O)ccc2c1 | 0 | 2 | 0 | -10 | -1 | 349 | . | .
CSCCC(NS(=O)(=O)c1ccc(Cl)cc1)C(=O)OCC(=O)c1c(C)[nH]c2ccccc12 (centres undefined) | 0 | -4 | 0 | 2 | 41* | 321 | . | 25
COc1ccc(C(C[N+](=O)[O-])c2c(C)[nH]n(-c3ccccc3)c2=O)cc1 (centres undefined) | 0 | 0 | -6 | -18 | 42* | 579 | . | 25
COC(=O)c1ccc(OC(=O)c2ccccn2)cc1 | . | 1 | 6.5* | 21 | -2 | i | 0 | .
COc1ccc(NC(=O)N(C)C[C@H]2Oc3ccc(NC(=O)NC4CCCCC4)cc3CC(=O)N([C@@H](C)CO)C[C@H]2C)cc1 | 0 | . | . | . | . | . | . | .
SMILES | XiGFP reactiv | V-ATPase pHluor | MIN6 prolif-1 | Arr AP2 block | NTR1 agonist | T cell HTS | MIN6 prolif-2 | NTR1 ag confirm
CCCCCc1c2c(cc(O)c1C(=O)O)OC(=O)c1cc(C(=O)CCCC)c(OC)cc1O2 | . | 0 | -6 | -4 | 48* | 276 | . | 12
CC(=O)Nc1ccc(C(=O)COC(=O)c2ccco2)c(F)c1 | 0 | -2 | 6 | -3 | -2 | 423 | . | .
CCOC(=O)c1c(N)sc2c1CCN(CCc1ccccc1)C2 | 0 | 2 | 7.5* | 26 | 0 | 190 | -6 | .
CC(=O)c1ccc(N(CC(=O)NC2CCCCC2)C(=O)c2csnn2)cc1 | 0 | -1 | 6.6* | 12 | -2 | 354 | 0 | .
O=C(NC1CCCC1)C(c1ccncc1)N(C(=O)c1csnn1)c1ccc(F)c(Cl)c1 (centres undefined) | 0 | 5 | 5.9* | -10 | -1 | 651 | 0 | .
CC(C)CC(C(=O)NC1CCCC1)N(Cc1cccs1)C(=O)c1snc(C(N)=O)c1N (centres undefined) | . | 8 | 1 | -8 | -1 | 407 | . | .
Cc1cccc(/C=C/C(=O)c2ccc([N+](=O)[O-])o2)c1 | 5 | 6 | -7 | 13 | 1 | 214 | . | .
CCOC(=O)c1c(NC(=O)CC)sc(C(=O)NC2CCCC2)c1C | 0 | -2 | 8.1* | -9 | 2 | 258 | -4 | .
Cc1ccc(S(=O)(=O)Nc2ccc3c(c2)C(=O)N([C@@H](C)CO)C[C@@H](C)[C@@H](CN(C)C(=O)CCC(F)(F)F)OCCCC[C@@H](C)O3)cc1 | 0 | . | . | . | . | . | . | .
Clc1ccc(CN2CCc3c([nH]c4ccccc34)C2)cc1Cl | 1 | -2 | -5 | 12 | 65* | 345 | . | 1
CCNC(=O)C[C@H]1CC[C@@H]2[C@H](COc3ccc(NC(=O)Nc4ccc(C)cc4)cc3C(=O)N2C)O1 | 0 | . | . | . | . | . | . | .
